From PubChem BioAssay AID504906 (The Scripps Research Institute Molecular Screening Center, 2011)

Target: Nuclear receptor ROR-alpha (Homo sapiens) (UniProt P35398)
Experiment: direct binders of RORa ligand-binding domain, late-stage follow-up, orthogonal assay for RORA inverse agonist project, biochemical, [3H]25-hydroxycholesterol, radioligand competition, GST-RORa LBD (AID 504906)
Settings: [3H]25-hydroxycholesterol displacement
Method in brief: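 Material: purified GST-tagged human RORα ligand-binding domain, residues 304-556, E. coli-expressed / Reagent: 3 nM [3H]25-hydroxycholesterol / Technique: GF/B filter capture of bound radioligand / Evaluation: Ki via mixed-inhibition model regression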

Chain of Nuclear receptor ROR-alpha (Homo sapiens) (P35398 whole entry, looked up, the tested form may be a part): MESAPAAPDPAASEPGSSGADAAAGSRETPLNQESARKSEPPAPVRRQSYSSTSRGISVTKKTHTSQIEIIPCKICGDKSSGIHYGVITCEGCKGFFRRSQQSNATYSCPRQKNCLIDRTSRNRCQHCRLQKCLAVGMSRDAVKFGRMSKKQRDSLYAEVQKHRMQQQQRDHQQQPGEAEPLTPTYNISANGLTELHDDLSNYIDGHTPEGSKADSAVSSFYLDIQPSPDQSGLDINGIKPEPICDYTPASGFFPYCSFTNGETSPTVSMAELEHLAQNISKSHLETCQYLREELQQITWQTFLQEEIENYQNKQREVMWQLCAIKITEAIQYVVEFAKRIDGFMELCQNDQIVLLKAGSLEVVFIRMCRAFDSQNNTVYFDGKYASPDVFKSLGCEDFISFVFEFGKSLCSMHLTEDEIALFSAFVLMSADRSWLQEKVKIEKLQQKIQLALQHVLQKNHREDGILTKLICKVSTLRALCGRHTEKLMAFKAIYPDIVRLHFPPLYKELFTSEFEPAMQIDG

Ki: 220 nM
Structure (SMILES): O=S(=O)(Nc1ccc(C(O)(C(F)(F)F)C(F)(F)F)cc1)c1cccs1
